According to paper PMC6701634 (Cell, 2018):

Columns and labels:
normal C57BL/6 mice = assay: 7-day daily treatment for maximal tolerated dose; format: in vivo, mouse; conditions: 7 days
[1] = system: primary leukemic BM cells isolated from MLL-AF9-induced AML mice; assay: Ex vivo apoptosis; format: cell-based, mouse; conditions: 18 hr, Annexin V-positive cells
Procedure, shortened: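 Leukemic mice (>80% GFP+ in PB); BM flushed from femur and tibia, erythrocytes lysed, cells strained. Cells cultured in StemPro-34 with 10 ng/ml IL3, IL6, TPO and SCF, 1.5*10^5 cells per well. Treated 16–18 hr, 5% CO2, with DMSO stocks diluted 1:1000; DMSO-only control. Stained with Annexin V-PE and 7AAD; flow read-out of GFP and PE. Triplicates, mean ± SD.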

CKIα [2] = molecular target: CKIα (Homo sapiens, UniProt P48729); assay: KINOMEscan binding assay; conditions: Figure 1C
GSK3α/β = assay: KINOMEscan binding assay; conditions: Figure 1C
CKIε = CKIε (Homo sapiens, UniProt P49674); assay: KINOMEscan binding assay; conditions: Figure 1C
[3] = system: primary human leukemia cells from 5 individual patients; assay: Ex vivo killing of primary human leukemia cells; format: cell-based; conditions: 18–20 hr; for leukemia cell apoptosis: comparable inhibitor concentrations
Procedure, shortened: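 BM mononuclear cells from newly diagnosed, untreated AML patients, isolated by Ficoll after BM biopsy. Used fresh or frozen; frozen cells thawed straight into IMDM with 50% FBS plus DNaseI. Viability stained with Annexin V and 7AAD after blocking with 20% human serum.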

p53 in RKO cells = assay: Western blot of RKO cells treated with A-series inhibitors; format: cell-based, human; conditions: 18 hr
Procedure, shortened: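 RKO cells grown in DMEM with 10% serum. Treated 18 hr with test compounds at several concentrations or DMSO. Lysates immunoblotted.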

CDK7 = CDK7 (Homo sapiens, UniProt P50613); assay: KINOMEscan binding to transcriptional kinases; conditions: for CDK7 Kd (direct binding affinity): Figure 4D
CDK9 = CDK9 (Homo sapiens, UniProt P50750); assay: KINOMEscan binding to transcriptional kinases; conditions: for CDK9 Kd (direct binding affinity): Figure 4D
CKIδ = CKIδ (Homo sapiens, UniProt P48730); assay: KINOMEscan binding assay; conditions: Figure 1C
CDK13 = CDK13 (Homo sapiens, UniProt Q14004); assay: KINOMEscan binding to transcriptional kinases; conditions: Figure S4B
[4] = system: Pol II CTD phosphorylation at Ser2 and Ser5; assay: Western blot of Pol II CTD phosphorylation, MV4–11 cells; format: cell-based; conditions: MV4–11 human AML cells
CDK8 = CDK8 (Homo sapiens, UniProt P49336); assay: KINOMEscan binding to transcriptional kinases; conditions: Figure S4B
[5] = system: mouse splenic AML cells (MLL-AF9); assay: Rapid-hit ex vivo AML killing assay; format: cell-based; conditions: 5 mins exposure, washout, further incubation
Procedure, shortened: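 Mouse AML cells were plated at 1.5 × 10^5 per 0.15 mL in StemPro-34 with IL3, IL6, TPO and SCF (10 ng/ml each) at 5% CO2. Test compound was added from DMSO stock diluted 1:1000, with DMSO alone as control. At the set times cells were spun, resuspended in drug-free medium and kept for 18 hr total. Cells were stained with Annexin V-PE/7AAD and read by flow for GFP and PE.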

Myc, Mdm2, Mcl1 mRNA = assay: qPCR analysis of mouse primary AML BM cells; format: cell-based; conditions: 1 μM, 4 hr ex vivo
Procedure, shortened: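 Primary BM AML cells from MLL-AF9 mice treated ex vivo for 4 hr with 1 μM test compound or DMSO (stocks diluted 1:1000). Myc, Mdm2, Mcl1 and Axin2 transcripts measured by qPCR. N = 3, mean ± SD, Student's t test.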

[6] = system: MYC, MDM2, AXIN2, CCND1 mRNA in MV4–11 cells; assay: qPCR mRNA analysis of MV4–11 cells; format: cell-based, human; conditions: 4 hr; A51 2μM, A86 2μM, BTX161 25μM
Procedure, shortened: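 MV4–11 cells were treated for 4 hr with test compounds or DMSO, and transcripts were measured by qPCR. Three replicates (N = 3) were run, given as mean ± SD and compared by Student's t test.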

CDK11b = CDK11b (Homo sapiens, UniProt P21127); assay: KINOMEscan binding to transcriptional kinases; conditions: Figure S4B
[7] = system: heavy burden MLL-AF9 leukemic mice; assay: Acute in vivo anti-leukemic effect, single oral dose; set-up: species or system mouse
Procedure, shortened: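 MLL-AF9-IRES-GFP retrovirus-transduced BM cells were passaged through sublethally irradiated (500 rad) mice. 50,000 GFP+ BM cells were then injected IV into irradiated (250 rad) C57BL/6 WT mice aged 8–12 weeks. Mice with >80% GFP+ cells in PB got a single oral dose (e.g. 10 or 20 mg/kg) or vehicle and were sacrificed at short time points (5–6 or 16 hr). Read-outs: […], absolute BM GFP+ blast counts, H&E sections and blood smears; mean ± SD, N ≥ 3.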

CDK11a = CDK11a (Homo sapiens, UniProt Q9UQ88); assay: KINOMEscan binding to transcriptional kinases; conditions: Figure S4B
[8] = system: Pol II CTD phosphorylation at Ser2 and Ser5; assay: Western blot of Pol II CTD phosphorylation, primary mouse AML cells; format: cell-based; conditions: ex vivo 6 hr
Procedure, shortened: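 Primary spleen cells from MLL-AF9 AML mice treated ex vivo for 6 hr with test compounds at several concentrations or DMSO. DMSO stocks diluted 1:1000 into medium. Immunoblot with PP2Ac as loading control.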

[9] = system: cKit^HiCD11b^Low progenitors from Tet2^−/−;Flt3^ITD mice; assay: Ex vivo apoptotic killing of Tet2−/−; format: cell-based, mouse; conditions: 16 hr after treatment
[10] = system: MV4–11 cells (DDR, p53, MDM2, MYC, MCL1); assay: Western blot of MV4–11 cells; format: cell-based, human; conditions: 6.5 hr
Procedure, shortened: (§1)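 MV4–11 cells were exposed to test compounds at set concentrations or DMSO for 6.5 hr and analysed by western blot, with PP2Ac as loading control.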

CDK19 = CDK19 (Homo sapiens, UniProt Q9BWU1); assay: KINOMEscan binding to transcriptional kinases; conditions: Figure S4B
[11] = system: MV4–11 cells (pSer2/5 CTD, DDR, p53, MDM2, caspase 3); assay: Western blot of MV4–11 cells, single and combination treatment; format: cell-based, human; conditions: for DDR, p53, MDM2 and caspase 3 activation: MV4–11, single agent (BTX161 6 hr, iCDK9 4 hr, THZ1 4 hr)
Procedure, shortened: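 MV4–11 cells treated at several concentrations, alone or combined: CKIα degrader for 6 hr, CDK9 inhibitor for 4 hr, CDK7 inhibitor for 4 hr. Lysates immunoblotted, with PP2Ac as loading control.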

CKIα [12] = assay: Western blot of CKIα degradation in human AML cells; format: cell-based; conditions: MV4–11 cells, 6.5 hr
Procedure, shortened: as §1

Chain of CDK9 (P50750 whole entry): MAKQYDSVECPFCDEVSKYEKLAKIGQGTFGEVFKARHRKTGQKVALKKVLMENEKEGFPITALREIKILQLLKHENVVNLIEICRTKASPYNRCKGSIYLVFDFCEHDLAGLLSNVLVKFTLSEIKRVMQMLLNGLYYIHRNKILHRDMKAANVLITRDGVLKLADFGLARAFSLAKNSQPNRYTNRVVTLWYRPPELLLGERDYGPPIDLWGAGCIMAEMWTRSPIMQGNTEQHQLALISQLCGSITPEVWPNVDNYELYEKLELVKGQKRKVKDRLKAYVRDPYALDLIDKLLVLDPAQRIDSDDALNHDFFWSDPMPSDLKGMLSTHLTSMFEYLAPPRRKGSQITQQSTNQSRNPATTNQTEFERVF
Chain of CDK7 (P50613 whole entry): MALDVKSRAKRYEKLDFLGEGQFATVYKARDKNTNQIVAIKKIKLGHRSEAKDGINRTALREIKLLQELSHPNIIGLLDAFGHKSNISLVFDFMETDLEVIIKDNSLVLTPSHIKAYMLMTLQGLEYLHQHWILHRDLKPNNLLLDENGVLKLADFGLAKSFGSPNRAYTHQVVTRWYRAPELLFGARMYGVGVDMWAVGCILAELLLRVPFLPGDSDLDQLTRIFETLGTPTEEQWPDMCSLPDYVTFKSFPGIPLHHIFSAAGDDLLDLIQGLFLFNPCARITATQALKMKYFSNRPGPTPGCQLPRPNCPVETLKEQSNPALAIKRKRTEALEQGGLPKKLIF
Chain of CKIε (P49674 whole entry): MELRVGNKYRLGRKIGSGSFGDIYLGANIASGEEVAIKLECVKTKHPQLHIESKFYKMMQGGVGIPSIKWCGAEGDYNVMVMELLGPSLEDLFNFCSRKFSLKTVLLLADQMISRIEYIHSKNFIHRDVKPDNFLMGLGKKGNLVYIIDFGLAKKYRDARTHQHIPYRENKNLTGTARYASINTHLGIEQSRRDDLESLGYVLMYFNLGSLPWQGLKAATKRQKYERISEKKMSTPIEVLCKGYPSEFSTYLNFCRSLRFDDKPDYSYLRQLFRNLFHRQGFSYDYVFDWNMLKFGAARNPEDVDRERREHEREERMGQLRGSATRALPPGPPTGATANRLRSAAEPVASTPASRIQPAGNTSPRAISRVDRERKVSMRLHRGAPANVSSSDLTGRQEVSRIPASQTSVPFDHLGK
Chain of CDK19 (Q9BWU1 whole entry): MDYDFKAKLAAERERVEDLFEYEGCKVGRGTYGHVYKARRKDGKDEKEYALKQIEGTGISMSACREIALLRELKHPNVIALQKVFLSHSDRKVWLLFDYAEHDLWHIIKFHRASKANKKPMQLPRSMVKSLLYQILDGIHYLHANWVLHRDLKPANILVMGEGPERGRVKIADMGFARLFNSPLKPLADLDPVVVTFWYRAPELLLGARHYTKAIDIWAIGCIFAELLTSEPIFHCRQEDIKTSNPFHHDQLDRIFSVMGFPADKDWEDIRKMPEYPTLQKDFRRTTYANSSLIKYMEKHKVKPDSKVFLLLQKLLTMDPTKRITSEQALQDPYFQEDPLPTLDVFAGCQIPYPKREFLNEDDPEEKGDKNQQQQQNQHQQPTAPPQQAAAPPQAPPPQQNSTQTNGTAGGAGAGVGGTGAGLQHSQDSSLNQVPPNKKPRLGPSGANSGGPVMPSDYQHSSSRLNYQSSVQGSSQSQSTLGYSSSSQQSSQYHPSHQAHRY
Chain of CDK11b (P21127 whole entry): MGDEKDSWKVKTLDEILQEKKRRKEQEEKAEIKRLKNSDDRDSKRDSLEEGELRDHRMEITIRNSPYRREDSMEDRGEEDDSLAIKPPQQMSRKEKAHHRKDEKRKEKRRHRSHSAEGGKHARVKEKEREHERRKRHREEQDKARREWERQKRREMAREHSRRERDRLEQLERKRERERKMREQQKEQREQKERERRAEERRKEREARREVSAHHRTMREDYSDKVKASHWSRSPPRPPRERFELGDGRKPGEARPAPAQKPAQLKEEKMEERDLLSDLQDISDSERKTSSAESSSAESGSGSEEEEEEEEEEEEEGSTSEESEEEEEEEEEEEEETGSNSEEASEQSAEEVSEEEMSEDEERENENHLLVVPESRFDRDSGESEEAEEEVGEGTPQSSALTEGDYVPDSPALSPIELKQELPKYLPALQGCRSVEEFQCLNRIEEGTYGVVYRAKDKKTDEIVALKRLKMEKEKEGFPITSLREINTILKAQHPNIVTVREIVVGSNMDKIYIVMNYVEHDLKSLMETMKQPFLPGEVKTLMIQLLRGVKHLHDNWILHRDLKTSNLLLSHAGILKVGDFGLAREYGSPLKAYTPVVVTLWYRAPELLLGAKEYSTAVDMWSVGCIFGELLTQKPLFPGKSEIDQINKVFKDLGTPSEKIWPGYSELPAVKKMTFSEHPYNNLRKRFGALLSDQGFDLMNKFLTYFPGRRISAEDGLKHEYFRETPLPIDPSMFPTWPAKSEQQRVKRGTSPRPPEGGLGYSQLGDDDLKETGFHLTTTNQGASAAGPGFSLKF
Chain of CKIδ (P48730 whole entry): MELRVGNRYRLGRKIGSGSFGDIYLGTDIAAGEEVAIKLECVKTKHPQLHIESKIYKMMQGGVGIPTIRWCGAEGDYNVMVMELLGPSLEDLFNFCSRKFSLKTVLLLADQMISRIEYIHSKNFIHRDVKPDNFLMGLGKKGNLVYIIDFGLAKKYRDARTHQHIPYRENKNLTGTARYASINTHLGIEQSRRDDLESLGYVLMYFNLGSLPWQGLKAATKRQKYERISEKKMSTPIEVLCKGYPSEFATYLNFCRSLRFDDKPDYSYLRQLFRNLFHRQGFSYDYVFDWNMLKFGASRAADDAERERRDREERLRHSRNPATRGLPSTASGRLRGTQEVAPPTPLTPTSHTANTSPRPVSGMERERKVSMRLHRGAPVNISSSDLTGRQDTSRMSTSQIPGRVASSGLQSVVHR
Chain of CDK13 (Q14004 whole entry): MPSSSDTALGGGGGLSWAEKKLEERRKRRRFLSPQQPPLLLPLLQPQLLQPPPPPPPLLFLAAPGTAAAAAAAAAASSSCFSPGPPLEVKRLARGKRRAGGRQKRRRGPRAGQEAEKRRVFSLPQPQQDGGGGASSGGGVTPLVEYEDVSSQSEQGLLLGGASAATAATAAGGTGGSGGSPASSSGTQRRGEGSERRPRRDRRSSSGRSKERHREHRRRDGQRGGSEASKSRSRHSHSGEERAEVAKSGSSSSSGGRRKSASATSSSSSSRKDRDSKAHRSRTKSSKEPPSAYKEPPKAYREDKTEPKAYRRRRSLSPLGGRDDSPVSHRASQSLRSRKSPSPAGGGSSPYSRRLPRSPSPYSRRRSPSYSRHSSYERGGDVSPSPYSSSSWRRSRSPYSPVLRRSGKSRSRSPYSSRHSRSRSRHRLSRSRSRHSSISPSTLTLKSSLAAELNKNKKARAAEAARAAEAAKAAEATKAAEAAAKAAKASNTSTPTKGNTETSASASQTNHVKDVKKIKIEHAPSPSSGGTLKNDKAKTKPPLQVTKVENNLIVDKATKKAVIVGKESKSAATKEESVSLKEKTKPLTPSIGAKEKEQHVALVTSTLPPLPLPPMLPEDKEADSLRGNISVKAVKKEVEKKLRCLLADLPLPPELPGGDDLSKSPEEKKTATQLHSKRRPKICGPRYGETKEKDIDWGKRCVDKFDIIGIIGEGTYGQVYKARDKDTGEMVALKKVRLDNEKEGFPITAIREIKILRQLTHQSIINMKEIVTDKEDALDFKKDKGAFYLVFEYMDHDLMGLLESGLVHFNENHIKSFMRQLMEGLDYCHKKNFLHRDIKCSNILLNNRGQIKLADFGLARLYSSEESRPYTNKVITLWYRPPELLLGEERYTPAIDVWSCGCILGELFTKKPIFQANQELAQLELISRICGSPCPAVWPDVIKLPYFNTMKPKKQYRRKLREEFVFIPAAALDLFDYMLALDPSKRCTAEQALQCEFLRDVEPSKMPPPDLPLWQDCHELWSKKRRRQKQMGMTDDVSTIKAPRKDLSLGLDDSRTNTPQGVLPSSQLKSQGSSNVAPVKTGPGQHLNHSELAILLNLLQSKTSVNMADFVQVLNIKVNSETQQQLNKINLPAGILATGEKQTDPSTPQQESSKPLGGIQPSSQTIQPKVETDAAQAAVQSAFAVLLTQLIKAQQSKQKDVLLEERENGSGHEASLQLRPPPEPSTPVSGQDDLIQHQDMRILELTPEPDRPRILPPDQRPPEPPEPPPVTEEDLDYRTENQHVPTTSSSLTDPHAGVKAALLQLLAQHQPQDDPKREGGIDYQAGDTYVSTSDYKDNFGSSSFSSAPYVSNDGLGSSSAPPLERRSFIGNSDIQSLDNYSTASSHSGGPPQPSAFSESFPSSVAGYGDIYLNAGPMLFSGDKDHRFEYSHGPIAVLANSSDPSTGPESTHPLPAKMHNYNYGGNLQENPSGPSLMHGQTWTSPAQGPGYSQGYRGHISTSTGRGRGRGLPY
Chain of CKIα (Homo sapiens, UniProt P48729) (P48729 whole entry): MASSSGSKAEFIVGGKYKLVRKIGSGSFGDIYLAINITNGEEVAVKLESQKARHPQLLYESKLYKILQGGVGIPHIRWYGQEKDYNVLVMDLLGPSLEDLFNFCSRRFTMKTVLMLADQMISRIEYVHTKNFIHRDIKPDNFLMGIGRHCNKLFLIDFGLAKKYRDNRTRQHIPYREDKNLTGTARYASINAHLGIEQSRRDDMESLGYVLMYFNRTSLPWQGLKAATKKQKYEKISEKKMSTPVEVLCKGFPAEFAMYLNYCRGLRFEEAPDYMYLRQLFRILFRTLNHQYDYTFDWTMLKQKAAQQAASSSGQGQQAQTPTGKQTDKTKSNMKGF

Structure (SMILES): Cn1ncc(-c2ccnc(N[C@H]3CC[C@H](N)CC3)n2)c1CC1CC1 [A14, (1R, 4R)-N^1-(4-(5-(cyclopropylmethyl)-1-methyl-1H-pyrazol-4-yl)pyrimidin-2-yl)cyclohexane-1,4-diamine]
- effect on hematopoiesis at 5–10 mg/kg (normal C57BL/6 mice; 5–10 mg/kg): no adverse effect on hematopoiesis
- effect on blood counts at doses above 10 mg/kg (normal C57BL/6 mice; doses above 10 mg/kg): transiently reduced the white blood cells (WBC) and platelet counts
- concentration highly effective in inducing leukemia cell apoptosis [1]: ≤ 160 nM

Structure (SMILES): Cn1ncc(-c2nc(N[C@H]3CC[C@H](n4cccn4)CC3)ncc2Cl)c1CC1CC1 [A64, N-((1R,4R)-4-(1H-pyrazol-1-yl)cyclohexyl)-5-chloro-4-(5-(cyclopropylmethyl)-1-methyl-1H-pyrazol-4-yl)pyrimidin-2-amine]
- CKIα affinity (CKIα [2]): low CKIα affinity
- GSK3α/β affinity (GSK3α/β): high GSK3α/β affinity
- affinity to CKIε (CKIε): high affinity
- leukemia cell apoptosis [3]: but not by A64 or midostaurin
- p53 induction (p53 in RKO cells): only induces p53 at a high concentration
- CDK7 Kd (direct binding affinity) (CDK7): moderately
- CDK9 Kd (direct binding affinity) (CDK9): poorly
- affinity to CKIδ (CKIδ): high affinity

Structure (SMILES): Cn1ncc(-c2nc(NC3CCC(NCc4cn[nH]c4)CC3)ncc2Cl)c1CC1CC1 [A75, (1R,4R)-N^1-((1H-pyrazol-4-yl)methyl)-N^4-(5-chloro-4-(5-(cyclopropylmethyl)-1-methyl-1H-pyrazol-4-yl)pyrimidin-2-yl)cyclohexane-1,4-diamine]
- concentration highly effective in inducing leukemia cell apoptosis [1]: ≤ 160 nM

Structure (SMILES): Cn1ncc(-c2nc(NC3CCC(N)CC3)ncc2F)c1CC1CC1 [A86, (1R,4R)-N^1-(4-(5-(cyclopropylmethyl)-1-methyl-1H-pyrazol-4-yl)-5-fluoropyrimidin-2-yl)cyclohexane-1,4-diamine]
- inhibition of CDK13 in binding screen (CDK13): hardly any inhibition
- Pol II CTD phosphorylation at Ser2 and Ser5 [4]: marked reduction
- inhibition of CDK8 in binding screen (CDK8): hardly any inhibition
- AML cell killing after short exposure [5]: sufficient to induce significant AML cell killing
- Myc, Mdm2, and Mcl1 mRNA expression (Myc, Mdm2, Mcl1 mRNA): significant reduction of Myc, Mdm2, and Mcl1 mRNA expression
- leukemia cell apoptosis [3]: leukemia cell apoptosis
- IC50 ([3]; read-out: IC50 of killing effect, all 5 patient samples): 0.02 to 0.05 µM
- effect on mRNA expression (MYC, MDM2, Wnt targets) [6]: marked reduction in mRNA expression of MYC and MDM2
- inhibition of CDK11b in binding screen (CDK11b): hardly any inhibition
- leukemic cell counts (GFP+) in BM and peripheral blood ([7]; 16 hr post single oral dose): 5%–10%
- in vivo signaling in leukemic cells after single oral treatment ([7]; A51 20 mg/kg 3 and 6 hr, A86 10 mg/kg 5 hr, spleen AML cells WB): phospho-CTD inhibition with downregulation of MCL1 and activation of p53, DDR, and caspase 3
- inhibition of CDK11a in binding screen (CDK11a): hardly any inhibition
- concentration highly effective in inducing leukemia cell apoptosis [1]: ≤ 160 nM
- Pol II CTD phosphorylation at Ser2 and Ser5 [8]: marked reduction
- ex vivo apoptotic killing of cKit^HiCD11b^Low progenitors [9]: superior to midostaurin
- effect on DDR, p53, MDM2, MYC, MCL1 protein levels (WB) [10]: abolished the expression of MYC, MDM2, and the anti-apoptotic oncogene MCL1
- CDK7 Kd (direct binding affinity) (CDK7): low nM Kd values
- inhibition of CDK7 (TFIIH) in binding screen (CDK7; Figure S4B): high inhibition
- CDK9 Kd (direct binding affinity) (CDK9): low nM Kd values
- inhibition of CDK9 (P-TEFb) in binding screen (CDK9; Figure S4B): high inhibition
- inhibition of CDK19 in binding screen (CDK19): hardly any inhibition

Structure (SMILES): Cc1cccc2c1CN([C@H]1CCCC(=O)NC1=O)C2=O [BTX161, (S)-3-(4-methyl-1-oxoisoindolin-2-yl)azepane-2,7-dione]
- DDR, p53, MDM2 and caspase 3 activation [11]: augmented p53 and MDM2 protein expression
- effect on mRNA expression (MYC, MDM2, Wnt targets) [6]: upregulated all the Wnt targets including MYC and did not affect MDM2 mRNA expression
- CKIα degradation (CKIα [12]): mediates degradation of CKIα better than lenalidomide
- effect on DDR, p53, MDM2, MYC, MCL1 protein levels (WB) [10]: activates DDR and p53, while stabilizing the p53 antagonist MDM2

Structure (SMILES): CN(C)C/C=C/C(=O)Nc1ccc(C(=O)Nc2cccc(Nc3ncc(Cl)c(-c4c[nH]c5ccccc45)n3)c2)cc1 [THZ1]
- pSer2/5 CTD ([11]; MV4–11, 4 hr, single agent): reduced the pSer2/5 CTD
- DDR, p53, MDM2 and caspase 3 activation [11]: little effect on DDR, p53, and caspase 3 activation

Structure (SMILES): CO[C@@H]1[C@H](N(C)C(=O)c2ccccc2)C[C@H]2O[C@]1(C)n1c3ccccc3c3c4c(c5c6ccccc6n2c5c31)C(=O)NC4 [midostaurin, reference compound]
- leukemia cell apoptosis [3]: but not by A64 or midostaurin
